Test results published in ChEMBL document CHEMBL3102858, “Anti-hepatitis C virus dinorditerpenes from the roots of Flueggea virosa” (J Nat Prod, 2014).

Key:
[1] = Therapeutic index, ratio of IC50 for human Huh7.5 cells to EC50 for HCV; assay type: cell-based, Huh-7; conditions: read-out: Ratio IC50/EC50
Summary of the method: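 TI was calculated as IC50/EC50. IC50 came from the 72 h Huh7.5 viability assay and EC50 from the 72 h JC1-Luc2A HCVcc luciferase infection assay.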

Hepatitis C virus = test: Antiviral activity against HCV expressing JC1-Luc2A infected in Huh7.5 cells assessed as inhibition of viral infection after 72 hrs by luciferase reporter gene assay; assay type: functional, organism-based, Hepacivirus hominis; conditions: Huh7.5, 72 h
Summary of the method: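 Huh7.5 cells were preseeded at 1 × 10^4 cells/well for 24 h, then exposed to JC1-Luc2A reporter HCV (0.1 MOI) for 4 h. The inoculum was removed and the cells washed three times. Fresh medium with compounds was added. After 72 h, luciferase activity was read in cell lysates (Bright-Glo). EC50 is the concentration inhibiting HCVcc infection by 50%.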

[2] = Cytotoxicity against human Huh7.5 cells after 72 hrs; assay type: cell-based; conditions: Huh-7, 72 h
Summary of the method: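 Huh7.5 cells, derived from human hepatoma Huh7, were grown in DMEM with 10% heat-inactivated FBS and 1% nonessential amino acids. They were preseeded at 1 × 10^4 cells/well for 24 h, then given serial compound concentrations. Viable cells were measured after 72 h with the CellTiter 96 Aqueous One Solution kit. IC50 is the concentration inhibiting cell growth by 50%.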

| Compound | EC50 (Hepatitis C virus) [µM] | selectivity ratio [1] | IC50 [2] [µM] |
| --- | --- | --- | --- |
| C=CCc1ccc(O)c(-c2ccc(O)c(CC=C)c2)c1 [HONOKIOL] | 9.4 | 6.2 | – |
| Cc1cc2c(cc1O)[C@]1(C)CC[C@H](O)C(C)(C)[C@H]1C=C2 | 5.6 | 9.8 | 54.9 |
| COc1cc2c(cc1CO)C=C[C@@H]1C(C)(C)[C@@H](O)CC[C@@]21C | 30.5 | 4.9 | 151 |
| C=Cc1c(C)c(O)cc2c1CC[C@@H]1C(C)(C)[C@H](O)CC[C@@]21C [SPRUCEANOL] | 5 | 10.5 | 52.4 |
| Cc1cc2c(cc1O)[C@]1(C)CCC(=O)C(C)(C)[C@H]1[C@H](O)C2 | 52.8 | 5.5 | 292 |
| Cc1cc2c(cc1O)[C@]1(C)CC[C@H](O)C(C)(C)[C@H]1CC2 | 12 | 4.5 | 54.3 |
| Cc1cc2c(cc1O)[C@]1(C)CCC(=O)C(C)(C)[C@H]1C=C2 | 25.5 | 3.4 | 86.5 |
| C=C[C@]1(C)C=C2CC[C@H]3C(C)(C)[C@H](O)CC[C@]3(C)[C@H]2C[C@@H]1O | 52.7 | 3.2 | 167 |

Now from value to compound, other results behind:

| EC50 (Hepatitis C virus) [µM] | Compound | selectivity ratio [1] | IC50 [2] [µM] |
| --- | --- | --- | --- |
| 24.9 | COc1cc2c(cc1C)C=C[C@@H]1C(C)(C)[C@H](O)CC[C@@]21C | 2.8 | 70 |
| 7.5 | COc1cc2c(cc1C)[C@H]1C[C@@H]3C(C)(C)[C@H](O)CC[C@@]23CO1 | 55.9 | 419 |
| 27.4 | COc1cc2c(cc1CO)C=C[C@@H]1C(C)(C)[C@H](O)CC[C@@]21C | 4.6 | 125 |
| 6.6 | COc1cc2c(cc1C)CC[C@@H]1C(C)(C)[C@@]3(O)CC[C@@]21CO3 | 45 | 297 |
| 47.3 | COc1cc2c(cc1C)C=C[C@@H]1C(C)(C)C(=O)CC[C@@]21C | 1.7 | 81.8 |
